We go through eleven compounds from ChEMBL document CHEMBL2321841, “Structure-based drug design and potent anti-cancer activity of tricyclic 5:7:5-fused diimidazo[4,5-d:4',5'-f][1,3]diazepines” (Bioorg Med Chem, 2013).

The structures appear in SMILES notation.

Format in all cases: functional, cell-based
In one assay the test system is A549. The assay can be described thus: Cytotoxicity against human A549 cells after 72 hrs by WST1 assay. To be noted: A549, 72 h. An outline of the steps:
(§1)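 Cells were seeded the day before dosing at 0.5–1.7 × 10^3 cells/well in RPMI + 10% FBS. Compounds were dissolved in DMSO (stocks 100–200 mM) and tested at nine concentrations from 100 μM to 5 nM, in 4 replicates per dilution, with experiments repeated 1x or 2x. Exposure was 72 h at 37°C, 5% CO2, against a DMSO vehicle control. WST-1 was then added for 4 h and absorbance read at 450–690 nm.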
On the technique in general: Tetrazolium assays rely on reduction of a dye to a coloured formazan, in cell work by metabolically active cells.

Another assay concerns MCF7. The assay is described as follows: Cytotoxicity against human MCF7 cells after 72 hrs by WST1 assay. Particulars: MCF7, 72 h. Put shortly: as §1
In another assay the test system is PC-3. The assay can be described thus: Cytotoxicity against human PC3 cells after 72 hrs by WST1 assay. To be noted: PC-3, 72 h. Put shortly:
as §1

In a further assay the test system is MDA-MB-231. The assay is described as follows: Cytotoxicity against human MDA-MB-231 cells after 72 hrs by WST1 assay. To be noted: MDA-MB-231, 72 h. Put shortly: as §1
Assay [1] is described as follows: Cytotoxicity against human H460 cells after 72 hrs by WST1 assay. Particulars: NCI-H460, 72 h. An outline of the steps:
as §1

The subject of the next assay is OVCAR-3. The assay is described as follows: Cytotoxicity against human OVCAR3 cells after 72 hrs by WST1 assay. Particulars: OVCAR-3, 72 h. An outline of the steps: as §1

As for `COc1ccc(Cn2cnc3c4nc(=O)n(Cc5cccc(C(F)(F)F)c5)c-4ncnc32)cc1`, the IC50 with A549 worked out at 3190 nM; with MCF7, 4310 nM; with PC-3, 8300 nM; in the assay on MDA-MB-231 it was 4610 nM; in assay [1], 3100 nM; in the assay on OVCAR-3, 3680 nM.
For `COc1ccc(Cn2cnc3c4nc(=O)n(Cc5ccc(O)cc5)c-4ncnc32)cc1`, the IC50 in the assay with A549 stood at 4210 nM; in the assay on MCF7, 6580 nM; in the assay on PC-3, 5120 nM; with MDA-MB-231, 3150 nM; in assay [1] it was 4680 nM; with OVCAR-3 it was 4360 nM.
In the case of `COCCOc1ccc(Cn2c3ncnc4c(ncn4Cc4ccc(OC)cc4)c-3nc2=O)cc1`, the IC50 came to 4890 nM in the assay with A549; 14800 nM in the assay on MCF7; 6700 nM in the assay with PC-3; 5610 nM with MDA-MB-231; 5140 nM in assay [1]; 5450 nM with OVCAR-3.
Consider `COc1ccc(Cn2cnc3c4nc(=O)n(Cc5ccc(OCCO)cc5)c-4ncnc32)cc1`, for which the IC50 was 12300 nM with A549; 27200 nM in the assay on MCF7; 19700 nM with PC-3; 10600 nM in the assay with MDA-MB-231; 10900 nM in assay [1]; 13200 nM with OVCAR-3.
As to `COc1ccc(Cn2cnc3c4nc(=O)n(Cc5cccnc5)c-4ncnc32)cc1`, the IC50 turned out to be 8050 nM in the assay with A549; 19800 nM with MCF7; 26900 nM with PC-3; 8680 nM in the assay on MDA-MB-231; 8300 nM in assay [1]; 9890 nM in the assay on OVCAR-3.
As to `COc1ccc(Cn2cnc3c4nc(=O)n(Cc5ccc(Cl)cc5)c-4ncnc32)cc1`, the IC50 in the assay on A549 was found to be 780 nM; with MCF7, 2380 nM; with PC-3 it was 920 nM; with MDA-MB-231, 970 nM; in assay [1], 850 nM; with OVCAR-3, 880 nM.
`COc1ccc(Cn2cnc3c4nc(=O)n(Cc5ccc(Br)cc5)c-4ncnc32)cc1`: the IC50 stood at 630 nM in the assay with A549; 1020 nM with MCF7; 980 nM with PC-3; 1160 nM in the assay with MDA-MB-231; 570 nM in assay [1]; 1620 nM in the assay on OVCAR-3.
Consider `COc1ccc(Cn2cnc3c4nc(=O)n(Cc5cccc(F)c5)c-4ncnc32)cc1`, for which the IC50 in the assay on A549 came out at 1200 nM; in the assay with MCF7, 1640 nM; in the assay with PC-3, 1830 nM; in the assay on MDA-MB-231, 2700 nM; in assay [1] it was 1240 nM; with OVCAR-3 it was 3180 nM.
Take `COc1ccc(Cn2cnc3c4nc(=O)n(Cc5ccc(F)c(F)c5)c-4ncnc32)cc1`: the IC50 with A549 was found to be 990 nM; with MCF7, 1750 nM; in the assay with PC-3, 1590 nM; in the assay with MDA-MB-231, 1700 nM; in assay [1], 740 nM; with OVCAR-3, 2270 nM.
`COc1ccc(Cn2cnc3c4nc(=O)n(Cc5cccc(Cl)c5)c-4ncnc32)cc1`: the IC50 with A549 stood at 890 nM; with MCF7, 2490 nM; in the assay on PC-3, 970 nM; in the assay on MDA-MB-231 it was 1150 nM; in assay [1], 1000 nM; in the assay with OVCAR-3 it was 1070 nM.
As to `COc1ccc(Cn2cnc3c4nc(=O)n(Cc5cccc(Br)c5)c-4ncnc32)cc1`, the IC50 in the assay on A549 was determined as 1370 nM; with MCF7, 1850 nM; in the assay on PC-3, 2570 nM; in the assay with MDA-MB-231, 1530 nM; in assay [1], 1170 nM; in the assay with OVCAR-3 it was 1540 nM.

Usually IC50 stands for the midpoint of a concentration-inhibition curve.
